Data set [1] deals with Rattus norvegicus. In words: Toxicity in ovariectomized immatured Sprague-Dawley rat osteoporosis model assessed as effect on serum calcium level at 80 ng/kg, po once daily for 5 times per week for 4 weeks relative to control. The class given is organism-based. The following applies: in vivo, 8e-05 mg/kg, 672 h. In a few lines: (§1)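 Ovariectomized female 8-week-old Sprague–Dawley rats, n = 6 per group. Oral dosing five times per week for 4 weeks in medium-chain triglyceride (1 mL/kg). Vehicle-treated OVX and sham rats served as controls. Abdominal aortic blood drawn under ether 24 h after the last dose; serum calcium measured by autoanalyzer. ΔCa (%) = (treated − vehicle)/vehicle × 100. Mean ± SE.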

Data set [2] concerns Rattus norvegicus. Kind of data set: Toxicity in ovariectomized immatured Sprague-Dawley rat osteoporosis model assessed as effect on serum calcium level at 20 ng/kg, po once daily for 5 times per week for 4 weeks relative to control. The following applies: in vivo, 2e-05 mg/kg, 672 h. The class given is organism-based. In a few lines: as §1
Data set [3] relates to Rattus norvegicus. In words: Prevention of bone mineral density loss in ovariectomized immatured Sprague-Dawley rat osteoporosis model at 80 ng/kg, po once daily for 5 times per week for 4 weeks relative to control. The class given is functional. Put shortly: (§2)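 Female 8-week-old Sprague–Dawley (Crj: CD (SD)) rats, ovariectomized or sham-operated, n = 6 per group. From one day after surgery, oral dosing five times per week for 4 weeks; vehicle was medium-chain triglyceride at 1 mL/kg. Distal femur BMD read by dual-energy X-ray absorptiometry 24 h after the last dose. ΔBMD (%) = (treated − vehicle)/(sham − vehicle) × 100. Mean ± SE.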

Data set [4] concerns Rattus norvegicus. Kind of data set: Prevention of bone mineral density loss in ovariectomized immatured Sprague-Dawley rat osteoporosis model at 20 ng/kg, po once daily for 5 times per week for 4 weeks relative to control. The class given is functional. Put shortly:
as §2

Data set [5] has as its system Rattus norvegicus. Kind of data set: Prevention of bone mineral density loss in ovariectomized immatured Sprague-Dawley rat osteoporosis model at 320 ng/kg, po once daily for 5 times per week for 4 weeks relative to control. It counts as functional. In a few lines: as §2
Data set [6] deals with Rattus norvegicus. In words: Toxicity in ovariectomized immatured Sprague-Dawley rat osteoporosis model assessed as effect on serum calcium level at 320 ng/kg, po once daily for 5 times per week for 4 weeks relative to control. It counts as organism-based. The following applies: in vivo, 0.00032 mg/kg, 672 h. Put shortly: as §1
Data set [7] in a line: Mean residence time in Sprague-Dawley rat at 100 ug/kg, po. The following applies: in vivo, 0.1 mg/kg. The class given is ADME, organism-based. Put shortly:
(§3)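 Male Sprague–Dawley rats, 8 weeks old, fed, n = 3 per route. Single 100 µg/kg dose, iv in ethanol/Tween20/saline (10:2:88) or po in ethanol/MCT (1:9). Blood taken from the jugular vein and centrifuged to plasma. Drug extracted with diethyl ether and quantified by LC-MS/MS. Bioavailability given as F (%).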

Data set [8] concerns Rattus norvegicus. Kind of data set: Toxicity in ovariectomized matured Sprague-Dawley rat osteoporosis model assessed as effect on serum calcium level at 12 ng/kg, po once daily for 5 times per week for 4 weeks relative to control. The following applies: in vivo, 1.2e-05 mg/kg, 672 h. The class given is organism-based. In a few lines: (§4)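 Female 8-month-old Sprague–Dawley rats, ovariectomized or sham-operated, n = 8 per group. Starting one day post-surgery, oral dosing at 0.75–12 ng/kg, five times per week for 4 weeks; vehicle was MCT at 1 mL/kg. At 24 h after the last dose, aortic blood was taken for serum calcium by autoanalyzer. Distal femur and lumbar spine BMD measured by DXA.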

Data set [9] relates to Rattus norvegicus. In words: Toxicity in ovariectomized immatured Sprague-Dawley rat osteoporosis model assessed as effect on serum calcium level at 10 ng/kg, po once daily for 5 times per week for 4 weeks relative to control. It counts as organism-based. The following applies: in vivo, 1e-05 mg/kg, 672 h. In a few lines: as §1
For data set [10], the system named is Salmonella typhimurium. In words: Genotoxicity in Salmonella typhimurium by Ames test. The class given is toxicity, organism-based. The following applies: salmonella enterica subsp. enterica serovar typhimurium.
A short description of data set [11]: AUC (infinity) in Sprague-Dawley rat at 100 ug/kg, po. It counts as ADME, organism-based. More on the design: dose 100 ug/kg, time infinity, route oral. The following applies: plasma, 0.1 mg/kg. Put shortly:
as §3

The nature of data set [12]: Genotoxicity in micronucleus (unknown origin) by micronucleus assay.
A short description of data set [13]: Half life in Sprague-Dawley rat at 100 ug/kg, po. The class given is ADME, organism-based. The following applies: in vivo, 0.1 mg/kg. Put shortly:
as §3

Data set [14] concerns Rattus norvegicus. Kind of data set: Prevention of bone mineral density loss in distal femur of ovariectomized matured po dosed Sprague-Dawley rat osteoporosis model administered once daily for 5 times per week for 4 weeks. The class given is functional, organism-based. In a few lines: as §4
Data set [15] is described as follows: AUC (infinity) in Sprague-Dawley rat at 100 ug/kg, iv. More on the design: dose 100 ug/kg, time infinity, route intravenous. The following applies: plasma, 0.1 mg/kg. It counts as ADME, organism-based. In a few lines:
as §3

For data set [16], the system named is Rattus norvegicus. In words: Toxicity in ovariectomized immatured Sprague-Dawley rat osteoporosis model assessed as effect on serum calcium level at 40 ng/kg, po once daily for 5 times per week for 4 weeks relative to control. The class given is organism-based. The following applies: in vivo, 4e-05 mg/kg, 672 h. In a few lines: as §1
Data set [17] concerns Rattus norvegicus. In words: Toxicity in ovariectomized matured Sprague-Dawley rat osteoporosis model assessed as effect on body weight at 0.75 to 12 ng/kg, po once daily for 5 times per week for 4 weeks. It counts as organism-based. The following applies: in vivo, 672 h.
Data set [18] can be described thus: Mean residence time in Sprague-Dawley rat at 100 ug/kg, iv. The following applies: in vivo, 0.1 mg/kg. It counts as ADME, organism-based. Put shortly:
as §3

Data set [19] in a line: Total clearance in Sprague-Dawley rat at 100 ug/kg, iv. It counts as ADME, organism-based. The following applies: in vivo, 0.1 mg/kg. Put shortly: as §3
The nature of data set [20]: Volume of distribution at steady state in Sprague-Dawley rat at 100 ug/kg, iv. The class given is ADME, organism-based. The following applies: in vivo, 0.1 mg/kg, read-out: Vdss. Put shortly: as §3
The test system of data set [21] is Rattus norvegicus. In words: Prevention of bone mineral density loss in ovariectomized immatured Sprague-Dawley rat osteoporosis model at 40 ng/kg, po once daily for 5 times per week for 4 weeks relative to control. The class given is functional. Put shortly: as §2
Data set [22] relates to Rattus norvegicus. In words: Toxicity in ovariectomized matured Sprague-Dawley rat osteoporosis model assessed as effect on serum calcium level at 0.75 to 6 ng/kg, po once daily for 5 times per week for 4 weeks relative to control. It counts as organism-based. The following applies: in vivo, 672 h. In a few lines: as §4
Data set [23] can be described thus: Cmax in Sprague-Dawley rat at 100 ug/kg, po. The class given is ADME, organism-based. Set-up: dose 100 ug/kg, route oral. The following applies: in vivo, 0.1 mg/kg. In a few lines:
as §3

Data set [24] concerns Rattus norvegicus. Kind of data set: Prevention of bone mineral density loss in ovariectomized immatured Sprague-Dawley rat osteoporosis model at 10 ng/kg, po once daily for 5 times per week for 4 weeks relative to control. It counts as functional. In a few lines: as §2
A short description of data set [25]: Half life in Sprague-Dawley rat at 100 ug/kg, iv. It counts as ADME, organism-based. The following applies: in vivo, 0.1 mg/kg. In a few lines: as §3
Data set [26] is described as follows: Oral bioavailability in Sprague-Dawley rat at 100 ug/kg. It counts as ADME, organism-based. The following applies: in vivo, 0.1 mg/kg. In a few lines:
as §3

The subject of data set [27] is Rattus norvegicus. In words: Prevention of bone mineral density loss in ovariectomized immatured Sprague-Dawley rat osteoporosis model at 30 ng/kg, po once daily for 5 times per week for 4 weeks relative to control. It counts as functional. Put shortly: as §2
In data set [28] the test system is Rattus norvegicus. Kind of data set: Prevention of bone mineral density loss in ovariectomized immatured Sprague-Dawley rat osteoporosis model administered orally once daily for 5 times per week for 4 weeks. The class given is functional, organism-based. In a few lines:
as §2

Data set [29] relates to Rattus norvegicus. Kind of data set: Toxicity in ovariectomized immatured Sprague-Dawley rat osteoporosis model assessed as effect on serum calcium level at 30 ng/kg, po once daily for 5 times per week for 4 weeks relative to control. The class given is organism-based. The following applies: in vivo, 3e-05 mg/kg, 672 h. In a few lines:
as §1

Data set [30] relates to Rattus norvegicus. Kind of data set: Toxicity in ovariectomized immatured Sprague-Dawley rat osteoporosis model assessed as effect on serum calcium level at 50 ng/kg, po once daily for 5 times per week for 4 weeks relative to control. The class given is organism-based. The following applies: in vivo, 5e-05 mg/kg, 672 h. In a few lines: as §1
Data set [31] deals with Rattus norvegicus. Kind of data set: Prevention of bone mineral density loss in ovariectomized immatured Sprague-Dawley rat osteoporosis model at 50 ng/kg, po once daily for 5 times per week for 4 weeks relative to control. It counts as functional. In a few lines: as §2
Data set [32] concerns Rattus norvegicus. In words: Prevention of bone mineral density loss in ovariectomized immatured Sprague-Dawley rat osteoporosis model at 25 ng/kg, po once daily for 5 times per week for 4 weeks relative to control. It counts as functional. In a few lines: as §2
In data set [33] the test system is Rattus norvegicus. Kind of data set: Toxicity in ovariectomized immatured Sprague-Dawley rat osteoporosis model assessed as effect on serum calcium level at 25 ng/kg, po once daily for 5 times per week for 4 weeks relative to control. It counts as organism-based. The following applies: in vivo, 2.5e-05 mg/kg, 672 h. In a few lines:
as §1

As to `C=C1/C(=C\C=C2/CCC[C@]3(C)[C@@H]([C@H](C)CCCC(C)(C)O)CC[C@@H]23)C[C@@H](O)C[C@@H]1O` [CALCITRIOL], the Activity was 2.5% in data set [1]; 2.5% in data set [2]; 53% in data set [3]; 4% in [4]; 58% in data set [5]; 5.1% in data set [6].

Consider `CCC(O)(/C=C/c1ccc(C(CC)(CC)c2ccc(-c3ccc(CC(=O)O)cn3)c(C)c2)cc1C)CC`, for which the values for the MRT in data set [7] and in data set [18] were 28.3 h and 11.2 h, respectively. Also, the Activity result was “Toxic” in data set [8]; -2.9% in data set [9]; “Non-toxic” in data set [10]; “Non-toxic” in data set [12]; “Dose-dependent effect” in data set [14]; 2.2% in data set [2]. Besides, the Activity in data set [16] was 8.4%; in data set [4] it was 172%; in data set [17], “Non-toxic”; in data set [21], 198%; in data set [22], “Non-toxic”; in data set [24], 122%. For the same compound, the figures for the AUC(0-inf) in [11] and in data set [15] were 1650 ng·h/mL and 1130 ng·h/mL, respectively. In addition, the figures for the half-life in data set [13] and in data set [25] were 17.6 h and 8.5 h, respectively. In addition, in data set [19], the clearance is 1.51 mL/min/kg. Also, the Vd in data set [20] was found to be 0.99 L/kg. In data set [23], this compound had a Cmax of 54 ng/mL. Further, the bioavailability in data set [26] was found to be 95.1%.

For `CCC(CC)(c1ccc(/C=C/C(O)(C(F)(F)F)C(F)(F)F)c(C)c1)c1ccc(-c2ccc(CC(=O)O)cc2)c(C)c1`, the Activity is 89% in [27]; 0.6% in data set [9]; “Dose-dependent effect” in [28]; 6.9% in data set [29]; 47% in data set [24].

For `CCC(O)(/C=C/c1ccc(C(CC)(CC)c2ccc(-c3ccc(CC(=O)O)cc3)c(C)c2)cc1C)CC`, the Activity in [30] is 8.7%; in data set [31], 81%; in data set [28] it was “Dose-dependent effect”; in data set [32], 42%; in data set [33], 0.7%.

Take `CCC(CC)(c1ccc(/C=C/C(O)(C(F)(F)F)C(F)(F)F)c(C)c1)c1ccc(-c2ccc(CC(=O)O)c(F)c2)c(C)c1`: the Activity result in data set [28] is “Dose-dependent effect”.

Values taken from ChEMBL document CHEMBL2346563, “A series of nonsecosteroidal vitamin D receptor agonists for osteoporosis therapy” (Bioorg Med Chem, 2013).
